According to ChEMBL document CHEMBL4689842, “EUbOPEN Chemogenomics Library wave 1” (2021):

System: Fibroblast
Test: Multiplex assay against human fibroblast
Format: toxicity, cell-based
How it was run: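 Live cells were stained at seeding with Hoechst33342, BioTracker Green Microtubule Cytoskeleton Dye, MitoTracker Red and Annexin V Alexa Fluor 680. Following compound addition, they were imaged on a CQ1 microscope at 37°C and 5% CO2 and gated by CellPathfinder machine learning into Hoechst high-intensity objects or normal cells, with normal cells split into healthy, pyknosed or fragmented nuclei and pyknosed cells into mitotic or apoptotic. Tubulin, mitochondrial-mass and membrane-permeability phenotypes are per cents of healthy-nucleus cells.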

[1] = 12 h, 1 µM, compound concentration 1 uM, replicate 1
[2] = 12 h, 1 µM, compound concentration 1 uM, replicate 2
[3] = 12 h, 10 µM, compound concentration 10 uM, replicate 1
[4] = 12 h, 10 µM, compound concentration 10 uM, replicate 2
[5] = 24 h, 1 µM, compound concentration 1 uM, replicate 1
[6] = 24 h, 1 µM, compound concentration 1 uM, replicate 2
[7] = 24 h, 10 µM, compound concentration 10 uM, replicate 1
[8] = 24 h, 10 µM, compound concentration 10 uM, replicate 2
[9] = 48 h, 1 µM, compound concentration 1 uM, replicate 1
[10] = 48 h, 1 µM, compound concentration 1 uM, replicate 2
[11] = 48 h, 10 µM, compound concentration 10 uM, replicate 1
[12] = 48 h, 10 µM, compound concentration 10 uM, replicate 2

COc1cc2c(Nc3ccc(NC(=O)c4ccccc4)cc3)ncnc2cc1OCCCN1CCOCC1
Population Apoptotic (%) [1]: 55% | Population Fragmented Nuclei (%) [1]: 25% | Population Healthy Nuclei (%) [1]: 53% | Population Hoechst High Intensity Objects (%) [1]: 35% | Population Membrane Permeable-Phenotype (%) [1]: 9% | Population Mitochondria Different-Phenotype (%) [1]: 10% | Population Mitotic Cells (%) [1]: 44% | Population Normal (%) [1]: 64% | Population Pyknosed Nuclei (%) [1]: 20% | Population Tubulin-Different-Phenotype (%) [1]: 41% | Total Cell Count [1]: 470 | Population Apoptotic (%) [2]: 33% | Population Fragmented Nuclei (%) [2]: 44% | Population Healthy Nuclei (%) [2]: 46% | Population Hoechst High Intensity Objects (%) [2]: 30% | Population Membrane Permeable-Phenotype (%) [2]: 22% | Population Mitochondria Different-Phenotype (%) [2]: 12% | Population Mitotic Cells (%) [2]: 66% | Population Normal (%) [2]: 69% | Population Pyknosed Nuclei (%) [2]: 8% | Population Tubulin-Different-Phenotype (%) [2]: 64% | Total Cell Count [2]: 97 | Population Apoptotic (%) [3]: 82% | Population Fragmented Nuclei (%) [3]: 39% | Population Healthy Nuclei (%) [3]: 49% | Population Hoechst High Intensity Objects (%) [3]: 19% | Population Membrane Permeable-Phenotype (%) [3]: 9% | Population Mitochondria Different-Phenotype (%) [3]: 5% | Population Mitotic Cells (%) [3]: 17% | Population Normal (%) [3]: 80% | Population Pyknosed Nuclei (%) [3]: 11% | Population Tubulin-Different-Phenotype (%) [3]: 4% | Total Cell Count [3]: 250 | Population Apoptotic (%) [4]: 0% | Population Fragmented Nuclei (%) [4]: 70% | Population Healthy Nuclei (%) [4]: 27% | Population Hoechst High Intensity Objects (%) [4]: 41% | Population Membrane Permeable-Phenotype (%) [4]: 0% | Population Mitochondria Different-Phenotype (%) [4]: 7% | Population Mitotic Cells (%) [4]: 100% | Population Normal (%) [4]: 58% | Population Pyknosed Nuclei (%) [4]: 2% | Population Tubulin-Different-Phenotype (%) [4]: 7% | Total Cell Count [4]: 82 | Population Apoptotic (%) [5]: 61% | Population Fragmented Nuclei (%) [5]: 26% | Population Healthy Nuclei (%) [5]: 47% | Population Hoechst High Intensity Objects (%) [5]: 46% | Population Membrane Permeable-Phenotype (%) [5]: 14% | Population Mitochondria Different-Phenotype (%) [5]: 17% | Population Mitotic Cells (%) [5]: 38% | Population Normal (%) [5]: 53% | Population Pyknosed Nuclei (%) [5]: 26% | Population Tubulin-Different-Phenotype (%) [5]: 59% | Total Cell Count [5]: 391 | Population Apoptotic (%) [6]: 58% | Population Fragmented Nuclei (%) [6]: 34% | Population Healthy Nuclei (%) [6]: 42% | Population Hoechst High Intensity Objects (%) [6]: 41% | Population Membrane Permeable-Phenotype (%) [6]: 23% | Population Mitochondria Different-Phenotype (%) [6]: 33% | Population Mitotic Cells (%) [6]: 41% | Population Normal (%) [6]: 58% | Population Pyknosed Nuclei (%) [6]: 24% | Population Tubulin-Different-Phenotype (%) [6]: 52% | Total Cell Count [6]: 85 | Population Apoptotic (%) [7]: 76% | Population Fragmented Nuclei (%) [7]: 31% | Population Healthy Nuclei (%) [7]: 55% | Population Hoechst High Intensity Objects (%) [7]: 22% | Population Membrane Permeable-Phenotype (%) [7]: 6% | Population Mitochondria Different-Phenotype (%) [7]: 3% | Population Mitotic Cells (%) [7]: 24% | Population Normal (%) [7]: 77% | Population Pyknosed Nuclei (%) [7]: 13% | Population Tubulin-Different-Phenotype (%) [7]: 5% | Total Cell Count [7]: 248 | Population Apoptotic (%) [8]: 66% | Population Fragmented Nuclei (%) [8]: 69% | Population Healthy Nuclei (%) [8]: 25% | Population Hoechst High Intensity Objects (%) [8]: 32% | Population Membrane Permeable-Phenotype (%) [8]: 15% | Population Mitochondria Different-Phenotype (%) [8]: 7% | Population Mitotic Cells (%) [8]: 33% | Population Normal (%) [8]: 67% | Population Pyknosed Nuclei (%) [8]: 5% | Population Tubulin-Different-Phenotype (%) [8]: 15% | Total Cell Count [8]: 77

Cc1cc2c(cc1N1C(=O)c3cccc4c(CCCO)ccc(c34)C1=O)n(C)c(=O)n2C
Population Apoptotic (%) [1]: 68% | Population Fragmented Nuclei (%) [1]: 19% | Population Healthy Nuclei (%) [1]: 49% | Population Hoechst High Intensity Objects (%) [1]: 17% | Population Membrane Permeable-Phenotype (%) [1]: 30% | Population Mitochondria Different-Phenotype (%) [1]: 8% | Population Mitotic Cells (%) [1]: 31% | Population Normal (%) [1]: 82% | Population Pyknosed Nuclei (%) [1]: 31% | Population Tubulin-Different-Phenotype (%) [1]: 41% | Total Cell Count [1]: 148 | Population Apoptotic (%) [2]: 0% | Population Fragmented Nuclei (%) [2]: 6% | Population Healthy Nuclei (%) [2]: 90% | Population Hoechst High Intensity Objects (%) [2]: 8% | Population Membrane Permeable-Phenotype (%) [2]: 1% | Population Mitochondria Different-Phenotype (%) [2]: 22% | Population Mitotic Cells (%) [2]: 100% | Population Normal (%) [2]: 91% | Population Pyknosed Nuclei (%) [2]: 3% | Population Tubulin-Different-Phenotype (%) [2]: 24% | Total Cell Count [2]: 104 | Population Apoptotic (%) [3]: 68% | Population Fragmented Nuclei (%) [3]: 21% | Population Healthy Nuclei (%) [3]: 46% | Population Hoechst High Intensity Objects (%) [3]: 12% | Population Membrane Permeable-Phenotype (%) [3]: 21% | Population Mitochondria Different-Phenotype (%) [3]: 7% | Population Mitotic Cells (%) [3]: 31% | Population Normal (%) [3]: 87% | Population Pyknosed Nuclei (%) [3]: 31% | Population Tubulin-Different-Phenotype (%) [3]: 72% | Total Cell Count [3]: 126 | Population Apoptotic (%) [4]: 37% | Population Fragmented Nuclei (%) [4]: 20% | Population Healthy Nuclei (%) [4]: 63% | Population Hoechst High Intensity Objects (%) [4]: 9% | Population Membrane Permeable-Phenotype (%) [4]: 29% | Population Mitochondria Different-Phenotype (%) [4]: 77% | Population Mitotic Cells (%) [4]: 62% | Population Normal (%) [4]: 90% | Population Pyknosed Nuclei (%) [4]: 16% | Population Tubulin-Different-Phenotype (%) [4]: 96% | Total Cell Count [4]: 54 | Population Apoptotic (%) [5]: 46% | Population Fragmented Nuclei (%) [5]: 20% | Population Healthy Nuclei (%) [5]: 55% | Population Hoechst High Intensity Objects (%) [5]: 19% | Population Membrane Permeable-Phenotype (%) [5]: 31% | Population Mitochondria Different-Phenotype (%) [5]: 5% | Population Mitotic Cells (%) [5]: 53% | Population Normal (%) [5]: 80% | Population Pyknosed Nuclei (%) [5]: 24% | Population Tubulin-Different-Phenotype (%) [5]: 41% | Total Cell Count [5]: 130 | Population Apoptotic (%) [6]: 40% | Population Fragmented Nuclei (%) [6]: 7% | Population Healthy Nuclei (%) [6]: 87% | Population Hoechst High Intensity Objects (%) [6]: 3% | Population Membrane Permeable-Phenotype (%) [6]: 0% | Population Mitochondria Different-Phenotype (%) [6]: 27% | Population Mitotic Cells (%) [6]: 60% | Population Normal (%) [6]: 96% | Population Pyknosed Nuclei (%) [6]: 5% | Population Tubulin-Different-Phenotype (%) [6]: 17% | Total Cell Count [6]: 96 | Population Apoptotic (%) [7]: 58% | Population Fragmented Nuclei (%) [7]: 22% | Population Healthy Nuclei (%) [7]: 47% | Population Hoechst High Intensity Objects (%) [7]: 15% | Population Membrane Permeable-Phenotype (%) [7]: 13% | Population Mitochondria Different-Phenotype (%) [7]: 17% | Population Mitotic Cells (%) [7]: 41% | Population Normal (%) [7]: 84% | Population Pyknosed Nuclei (%) [7]: 29% | Population Tubulin-Different-Phenotype (%) [7]: 45% | Total Cell Count [7]: 115 | Population Apoptotic (%) [8]: 80% | Population Fragmented Nuclei (%) [8]: 18% | Population Healthy Nuclei (%) [8]: 62% | Population Hoechst High Intensity Objects (%) [8]: 11% | Population Membrane Permeable-Phenotype (%) [8]: 41% | Population Mitochondria Different-Phenotype (%) [8]: 76% | Population Mitotic Cells (%) [8]: 20% | Population Normal (%) [8]: 88% | Population Pyknosed Nuclei (%) [8]: 18% | Population Tubulin-Different-Phenotype (%) [8]: 76% | Total Cell Count [8]: 61 | Population Apoptotic (%) [9]: 34% | Population Fragmented Nuclei (%) [9]: 31% | Population Healthy Nuclei (%) [9]: 45% | Population Hoechst High Intensity Objects (%) [9]: 21% | Population Membrane Permeable-Phenotype (%) [9]: 28% | Population Mitochondria Different-Phenotype (%) [9]: 2% | Population Mitotic Cells (%) [9]: 65% | Population Normal (%) [9]: 78% | Population Pyknosed Nuclei (%) [9]: 22% | Population Tubulin-Different-Phenotype (%) [9]: 30% | Total Cell Count [9]: 129 | Population Apoptotic (%) [10]: 100% | Population Fragmented Nuclei (%) [10]: 28% | Population Healthy Nuclei (%) [10]: 69% | Population Hoechst High Intensity Objects (%) [10]: 9% | Population Membrane Permeable-Phenotype (%) [10]: 21% | Population Mitochondria Different-Phenotype (%) [10]: 1% | Population Mitotic Cells (%) [10]: 0% | Population Normal (%) [10]: 90% | Population Pyknosed Nuclei (%) [10]: 2% | Population Tubulin-Different-Phenotype (%) [10]: 35% | Total Cell Count [10]: 118 | Population Apoptotic (%) [11]: 90% | Population Fragmented Nuclei (%) [11]: 35% | Population Healthy Nuclei (%) [11]: 54% | Population Hoechst High Intensity Objects (%) [11]: 18% | Population Membrane Permeable-Phenotype (%) [11]: 22% | Population Mitotic Cells (%) [11]: 10% | Population Normal (%) [11]: 81% | Population Pyknosed Nuclei (%) [11]: 10% | Population Tubulin-Different-Phenotype (%) [11]: 62% | Total Cell Count [11]: 120 | Population Apoptotic (%) [12]: 66% | Population Fragmented Nuclei (%) [12]: 26% | Population Healthy Nuclei (%) [12]: 68% | Population Hoechst High Intensity Objects (%) [12]: 9% | Population Membrane Permeable-Phenotype (%) [12]: 23% | Population Mitochondria Different-Phenotype (%) [12]: 5% | Population Mitotic Cells (%) [12]: 33% | Population Normal (%) [12]: 90% | Population Pyknosed Nuclei (%) [12]: 6% | Population Tubulin-Different-Phenotype (%) [12]: 85% | Total Cell Count [12]: 55
